Experimental data from ChEMBL document CHEMBL4145582, “Cytotoxic and Antibacterial Eremophilane Sesquiterpenes from the Marine-Derived Fungus Cochliobolus lunatus SCSIO41401” (J Nat Prod, 2018).
Values after ≈ are worked out from the molar mass of the structure shown.

What was measured:
[1] = tested on: ACHN; assay: Cytotoxicity against human ACHN cells after 72 hrs by CCK8 assay; format: functional, cell-based
Summary of the method: (§1)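 Renal cancer lines ACHN, 786-O and OS-RC-2; cell viability read by CCK-8 assay, with sorafenib as positive control.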

[2] = tested on: 786-0; assay: Cytotoxicity against human 786-O cells after 72 hrs by CCK8 assay; format: functional, cell-based; settings: 786-0, 72 h; summary of the method: as §1
[3] = tested on: OS-RC-2; assay: Cytotoxicity against human OS-RC2 cells after 72 hrs by CCK8 assay; format: functional, cell-based; settings: OS-RC-2, 72 h; summary of the method: as §1
[4] = tested on: HepG2; assay: Cytotoxicity against human HepG2 cells after 6 days by MTT assay; format: functional, cell-based; settings: HepG2, 144 h
Summary of the method: (§2)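 HepG-2 and SGC7901 cells; growth inhibition read by MTT method, with 5-fluorouracil as positive control.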

[5] = tested on: SGC-7901; assay: Cytotoxicity against human SGC7901 cells after 6 days by MTT assay; format: functional, cell-based; settings: SGC-7901, 144 h; summary of the method: as §2
[6] = tested on: Escherichia coli; assay: Antimicrobial activity against Escherichia coli ATCC 25922 after 24 hrs by serial dilution method; format: functional; settings: ATCC 25922, 24 h
Summary of the method: (§3)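 Serial broth dilution in 96-well microtiter plates. Compounds and controls are dissolved in DMSO as stock. Bacteria are grown overnight at 37 °C, then diluted to 10^6 cfu/mL. E. coli and S. aureus are grown in Luria–Bertani broth. P. multocida and E. rhusiopathiae are grown in trypticase soy broth with 10% calf serum. Plates are incubated at 37 °C for 24 h and read at 630 nm.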

[7] = tested on: Staphylococcus aureus; assay: Antimicrobial activity against Staphylococcus aureus subsp. aureus Rosenbach ATCC 25923 after 24 hrs by serial dilution method; format: functional; settings: Rosenbach ATCC 25923, 24 h; summary of the method: as §3
[8] = tested on: Erysipelothrix rhusiopathiae; assay: Antimicrobial activity against Erysipelothrix rhusiopathiae ATCC 19414 after 24 hrs by serial dilution method; format: functional; settings: ATCC 19414, 24 h; summary of the method: as §3
[9] = tested on: Pasteurella multocida; assay: Antimicrobial activity against Pasteurella multocida subsp. multocida ATCC 43137 after 24 hrs by serial dilution method; format: functional; settings: ATCC 43137, 24 h; summary of the method: as §3

Row | Structure (SMILES) | IC50 [1] [µM] | IC50 [2] [µM] | IC50 [3] [µM] | IC50 [4] [µM] | IC50 [5] [µM] | MIC [6] [mg/L] | MIC [7] [mg/L] | MIC [8] [mg/L] | MIC [9] [mg/L]
1 | CNC(=O)c1cc(Oc2ccc(NC(=O)Nc3ccc(Cl)c(C(F)(F)F)c3)cc2)ccn1 [SORAFENIB] | 3.5 | 5.3 | 15 |  |  |  |  |  | 
2 | C=C(CO)[C@]1(O)C[C@@]2(C)C(=CC1=O)C=CC[C@@H]2C | > 50 | > 50 | > 50 | > 50 | > 50 | > 100 | > 100 | > 100 | > 100
3 | CC[C@@H]1OC(=O)c2cc(O)c(O)cc21 | 34 | 28 | > 50 | > 50 | > 50 | > 100 | > 100 | > 100 | > 100
4 | COC(=O)[C@]12Oc3cc(C)c(-c4ccc(O)c5c4O[C@@]4(C(=O)OC)C(=C(O)C[C@@H](C)[C@H]4O)C5=O)c(O)c3C(=O)C1=C(O)CC[C@H]2O | > 50 | 46 | > 50 | > 50 | > 50 | > 100 | 50 (≈ 78.3 µM) | 25 (≈ 39.1 µM) | 13 (≈ 20.4 µM)
5 | CC1(C)S[C@@H]2[C@H](NC(=O)Cc3ccccc3)C(=O)N2[C@H]1C(=O)O [PENICILLIN G] |  |  |  |  |  |  | 13 (≈ 38.9 µM) | 13 (≈ 38.9 µM) | 13 (≈ 38.9 µM)
6 | CC[C@@H]1OC(=O)c2c1ccc(O)c2O | > 50 | > 50 | > 50 | > 50 | > 50 | > 100 | > 100 | > 100 | > 100
